We go through ten compounds from ChEMBL document CHEMBL1157150, “Synthesis, structure and antibacterial activity of novel 1-(5-substituted-3-substituted-4,5-dihydropyrazol-1-yl)ethanone oxime ester derivatives” (Bioorg Med Chem, 2008).

In brackets after ≈: the same amount, converted by molar mass. Activity calls are given as the source filed them. The rule behind the calls is not given here.

For the first assay, the system named is Bacillus subtilis. Briefly: microbe, parasite or virus in culture. It counts as functional. The settings on record: ATCC 6633.
Regarding `CC1=NN(/C(C)=N\OC(=O)/C=C/c2ccccc2)C(c2ccc(OCc3ccc(F)cc3)cc2)C1` (configuration not stated), the MIC was 12.5 µg/mL (≈ 26.5 µM).

Compound `C/C(=N/OC(=O)c1ccco1)N1N=C(c2ccc(Cl)cc2Cl)CC1c1ccc(C(F)(F)F)cc1` (configuration not stated) displayed an MIC of 1.56 µg/mL (≈ 3.06 µM).

Turning to `C/C(=N/OC(=O)c1ccco1)N1N=C(c2ccc(Cl)cc2Cl)CC1c1ccccc1F` (configuration not stated), the MIC was 3.12 µg/mL (≈ 6.79 µM).

`C/C(=N/OC(=O)c1ccc(Cl)cc1)N1N=C(c2ccc(Cl)cc2Cl)CC1c1ccccc1F` (configuration not stated): the MIC turned out to be 12.5 µg/mL (≈ 24.8 µM).

With `C=CC(=O)O/N=C(/C)N1N=C(C)CC1c1ccc(OCc2ccc(F)cc2)cc1` (configuration not stated), the MIC worked out at 12.5 µg/mL (≈ 31.6 µM).

`C=CC(=O)O/N=C(/C)N1N=C(c2ccc(Cl)cc2Cl)CC1c1ccc(C(F)(F)F)cc1` (configuration not stated) yielded an MIC of 3.12 µg/mL (≈ 6.65 µM).

Consider `C/C(=N/OC(=O)c1ccccc1F)N1N=C(c2ccc(Cl)cc2Cl)CC1c1ccc(C(F)(F)F)cc1` (configuration not stated), for which the MIC was found to be 12.5 µg/mL (≈ 23.2 µM).

With `CC1=NN(/C(C)=N\OC(=O)c2ccccc2F)C(c2ccccc2OCc2ccc(F)cc2)C1` (configuration not stated), the MIC stood at 50 µg/mL (≈ 108 µM).

Consider `C/C(=N/OC(=O)/C=C/c1ccccc1)N1N=C(c2ccc(Cl)cc2Cl)CC1c1ccc(C(F)(F)F)cc1` (configuration not stated), for which the MIC is 1.56 µg/mL (≈ 2.86 µM).

Regarding `C/C(=N/OC(=O)/C=C/c1ccccc1)N1N=C(c2ccc(Cl)cc2Cl)CC1c1ccccc1F` (configuration not stated), the MIC stood at 6.25 µg/mL (≈ 12.6 µM).

The test system of a further assay is Pseudomonas aeruginosa. Briefly: Antibacterial activity against Pseudomonas aeruginosa ATCC 13525. It counts as functional, organism-based.
Details: not given
Put shortly: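 Broth microdilution in MH medium with an inoculum of about 10⁵ cfu/mL. Compounds were serially diluted from a DMSO stock and incubated 24 h at 37 °C. MIC was read visually, then confirmed colorimetrically: MTT (2 mg/mL in PBS, pH 7.4) was added for 4–5 h at room temperature, the dye was extracted with isopropanol/5% 1 mol/L HCl for 12 h, and OD was read at 550 nm.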
With `CC1=NN(/C(C)=N\OC(=O)/C=C/c2ccccc2)C(c2ccc(OCc3ccc(F)cc3)cc2)C1` (configuration not stated), the result was Active.

For the compound `C/C(=N/OC(=O)c1ccco1)N1N=C(c2ccc(Cl)cc2Cl)CC1c1ccc(C(F)(F)F)cc1` (configuration not stated), the outcome was Active.

Turning to `C/C(=N/OC(=O)c1ccco1)N1N=C(c2ccc(Cl)cc2Cl)CC1c1ccccc1F` (configuration not stated), the result was Active.

For the compound `C/C(=N/OC(=O)c1ccc(Cl)cc1)N1N=C(c2ccc(Cl)cc2Cl)CC1c1ccccc1F` (configuration not stated), the outcome was Active.

As for `C=CC(=O)O/N=C(/C)N1N=C(C)CC1c1ccc(OCc2ccc(F)cc2)cc1` (configuration not stated), the result was Active.

As for `C=CC(=O)O/N=C(/C)N1N=C(c2ccc(Cl)cc2Cl)CC1c1ccc(C(F)(F)F)cc1` (configuration not stated), the result was Active.

Consider `C/C(=N/OC(=O)c1ccccc1F)N1N=C(c2ccc(Cl)cc2Cl)CC1c1ccc(C(F)(F)F)cc1` (configuration not stated), for which the result was Active.

Regarding `CC1=NN(/C(C)=N\OC(=O)c2ccccc2F)C(c2ccccc2OCc2ccc(F)cc2)C1` (configuration not stated), the result was Active.

As for `C/C(=N/OC(=O)/C=C/c1ccccc1)N1N=C(c2ccc(Cl)cc2Cl)CC1c1ccc(C(F)(F)F)cc1` (configuration not stated), the outcome was Active.

For the compound `C/C(=N/OC(=O)/C=C/c1ccccc1)N1N=C(c2ccc(Cl)cc2Cl)CC1c1ccccc1F` (configuration not stated), the result was Active.

The subject of a further assay is Pseudomonas fluorescens. The assay is described as follows: Antibacterial activity against Pseudomonas fluorescens ATCC 13525.
Details: not given
It counts as functional.
The compound `CC1=NN(/C(C)=N\OC(=O)/C=C/c2ccccc2)C(c2ccc(OCc3ccc(F)cc3)cc2)C1` (configuration not stated) showed an MIC of 12.5 µg/mL (≈ 26.5 µM).

Compound `C/C(=N/OC(=O)c1ccco1)N1N=C(c2ccc(Cl)cc2Cl)CC1c1ccc(C(F)(F)F)cc1` (configuration not stated) showed an MIC of 1.56 µg/mL (≈ 3.06 µM).

As to `C/C(=N/OC(=O)c1ccco1)N1N=C(c2ccc(Cl)cc2Cl)CC1c1ccccc1F` (configuration not stated), the MIC worked out at 6.25 µg/mL (≈ 13.6 µM).

`C/C(=N/OC(=O)c1ccc(Cl)cc1)N1N=C(c2ccc(Cl)cc2Cl)CC1c1ccccc1F` (configuration not stated) returned an MIC of 50 µg/mL (≈ 99.1 µM).

In turn, `C=CC(=O)O/N=C(/C)N1N=C(C)CC1c1ccc(OCc2ccc(F)cc2)cc1` (configuration not stated) showed an MIC of 50 µg/mL (≈ 126 µM).

In the case of `C=CC(=O)O/N=C(/C)N1N=C(c2ccc(Cl)cc2Cl)CC1c1ccc(C(F)(F)F)cc1` (configuration not stated), the MIC is 12.5 µg/mL (≈ 26.6 µM).

`C/C(=N/OC(=O)c1ccccc1F)N1N=C(c2ccc(Cl)cc2Cl)CC1c1ccc(C(F)(F)F)cc1` (configuration not stated): the MIC was 12.5 µg/mL (≈ 23.2 µM).

For `CC1=NN(/C(C)=N\OC(=O)c2ccccc2F)C(c2ccccc2OCc2ccc(F)cc2)C1` (configuration not stated), the MIC came to 50 µg/mL (≈ 108 µM).

Regarding `C/C(=N/OC(=O)/C=C/c1ccccc1)N1N=C(c2ccc(Cl)cc2Cl)CC1c1ccc(C(F)(F)F)cc1` (configuration not stated), the MIC is 3.12 µg/mL (≈ 5.72 µM).

`C/C(=N/OC(=O)/C=C/c1ccccc1)N1N=C(c2ccc(Cl)cc2Cl)CC1c1ccccc1F` (configuration not stated) gave an MIC of 3.12 µg/mL (≈ 6.3 µM).

The test system of a further assay is Staphylococcus aureus. Briefly: Antibacterial activity against Staphylococcus aureus ATCC 6538. It counts as functional.
Details: not given
Compound `CC1=NN(/C(C)=N\OC(=O)/C=C/c2ccccc2)C(c2ccc(OCc3ccc(F)cc3)cc2)C1` (configuration not stated) gave an MIC of 12.5 µg/mL (≈ 26.5 µM).

Turning to `C/C(=N/OC(=O)c1ccco1)N1N=C(c2ccc(Cl)cc2Cl)CC1c1ccc(C(F)(F)F)cc1` (configuration not stated), the MIC came out at 3.12 µg/mL (≈ 6.12 µM).

As to `C/C(=N/OC(=O)c1ccco1)N1N=C(c2ccc(Cl)cc2Cl)CC1c1ccccc1F` (configuration not stated), the MIC was 1.56 µg/mL (≈ 3.39 µM).

`C/C(=N/OC(=O)c1ccc(Cl)cc1)N1N=C(c2ccc(Cl)cc2Cl)CC1c1ccccc1F` (configuration not stated) showed an MIC of 50 µg/mL (≈ 99.1 µM).

Regarding `C=CC(=O)O/N=C(/C)N1N=C(C)CC1c1ccc(OCc2ccc(F)cc2)cc1` (configuration not stated), the MIC turned out to be 50 µg/mL (≈ 126 µM).

`C=CC(=O)O/N=C(/C)N1N=C(c2ccc(Cl)cc2Cl)CC1c1ccc(C(F)(F)F)cc1` (configuration not stated): the MIC worked out at 12.5 µg/mL (≈ 26.6 µM).

Compound `C/C(=N/OC(=O)c1ccccc1F)N1N=C(c2ccc(Cl)cc2Cl)CC1c1ccc(C(F)(F)F)cc1` (configuration not stated) yielded an MIC of 50 µg/mL (≈ 92.9 µM).

`CC1=NN(/C(C)=N\OC(=O)c2ccccc2F)C(c2ccccc2OCc2ccc(F)cc2)C1` (configuration not stated) gave an MIC of 50 µg/mL (≈ 108 µM).

`C/C(=N/OC(=O)/C=C/c1ccccc1)N1N=C(c2ccc(Cl)cc2Cl)CC1c1ccc(C(F)(F)F)cc1` (configuration not stated) showed an MIC of 6.25 µg/mL (≈ 11.4 µM).

`C/C(=N/OC(=O)/C=C/c1ccccc1)N1N=C(c2ccc(Cl)cc2Cl)CC1c1ccccc1F` (configuration not stated) came in with an MIC of 50 µg/mL (≈ 101 µM).

Tested on in another assay: not listed separately
The assay is described as follows: Inhibition of Escherichia coli DNA gyrase supercoiling activity.
Details: not given
`C/C(=N/OC(=O)c1ccco1)N1N=C(c2ccc(Cl)cc2Cl)CC1c1ccc(C(F)(F)F)cc1` (configuration not stated): the IC50 (commonly the point on the concentration scale where inhibition reaches its midpoint) came to 8 µg/mL (≈ 15.7 µM).

The compound `C/C(=N/OC(=O)c1ccco1)N1N=C(c2ccc(Cl)cc2Cl)CC1c1ccccc1F` (configuration not stated) registered an IC50 of 1 µg/mL (≈ 2.17 µM).

The next assay deals with Escherichia coli. The assay is described as follows: Antibacterial activity against Escherichia coli ATCC 35218. Type of assay: functional.
Details: not given
The compound `CC1=NN(/C(C)=N\OC(=O)/C=C/c2ccccc2)C(c2ccc(OCc3ccc(F)cc3)cc2)C1` (configuration not stated) came in with an MIC of 12.5 µg/mL (≈ 26.5 µM).

The compound `C/C(=N/OC(=O)c1ccco1)N1N=C(c2ccc(Cl)cc2Cl)CC1c1ccc(C(F)(F)F)cc1` (configuration not stated) yielded an MIC of 3.12 µg/mL (≈ 6.12 µM).

For `C/C(=N/OC(=O)c1ccco1)N1N=C(c2ccc(Cl)cc2Cl)CC1c1ccccc1F` (configuration not stated), the MIC stood at 1.56 µg/mL (≈ 3.39 µM).

In turn, `C/C(=N/OC(=O)c1ccc(Cl)cc1)N1N=C(c2ccc(Cl)cc2Cl)CC1c1ccccc1F` (configuration not stated) yielded an MIC of 50 µg/mL (≈ 99.1 µM).

`C=CC(=O)O/N=C(/C)N1N=C(C)CC1c1ccc(OCc2ccc(F)cc2)cc1` (configuration not stated) had an MIC of 25 µg/mL (≈ 63.2 µM).

Compound `C=CC(=O)O/N=C(/C)N1N=C(c2ccc(Cl)cc2Cl)CC1c1ccc(C(F)(F)F)cc1` (configuration not stated) gave an MIC of 6.25 µg/mL (≈ 13.3 µM).

The compound `C/C(=N/OC(=O)c1ccccc1F)N1N=C(c2ccc(Cl)cc2Cl)CC1c1ccc(C(F)(F)F)cc1` (configuration not stated) showed an MIC of 50 µg/mL (≈ 92.9 µM).

In the case of `CC1=NN(/C(C)=N\OC(=O)c2ccccc2F)C(c2ccccc2OCc2ccc(F)cc2)C1` (configuration not stated), the MIC amounted to 50 µg/mL (≈ 108 µM).

`C/C(=N/OC(=O)/C=C/c1ccccc1)N1N=C(c2ccc(Cl)cc2Cl)CC1c1ccc(C(F)(F)F)cc1` (configuration not stated) yielded an MIC of 12.5 µg/mL (≈ 22.9 µM).

`C/C(=N/OC(=O)/C=C/c1ccccc1)N1N=C(c2ccc(Cl)cc2Cl)CC1c1ccccc1F` (configuration not stated) showed an MIC of 6.25 µg/mL (≈ 12.6 µM).
